From ChEMBL document CHEMBL4196091 (Eur J Med Chem, 2018)
Blank lines part the entries; values can stand above or below the compound they belong to. Activity calls are given as the source filed them. The calls are words filed in the database; no cut-off is given here.

Key:
HEK293 = assay: Antiproliferative activity against HEK293 cells after 2 days by MTT assay; assay type: ADME, cell-based; conditions: Homo sapiens, HEK293, 48 h
HT-29 [1] = assay: Antiproliferative activity against human HT-29 cells after 2 days by MTT assay; assay type: functional, cell-based; conditions: HT-29, 48 h
[2] = Selectivity index, ratio of IC50 for HEK293 cells to IC50 for human HT-29 cells; conditions: HEK293 cells versus HT-29 cells
[3] = Selectivity index, ratio of IC50 for HEK293 cells to IC50 for human MCF7 cells; conditions: HEK293 cells versus MCF7 cells
MCF7 = assay: Antiproliferative activity against human MCF7 cells after 2 days by MTT assay; assay type: functional, cell-based; conditions: MCF7, 48 h
A549 [4] = assay: Antiproliferative activity against human A549 cells after 2 days by MTT assay; assay type: functional, cell-based; conditions: A549, 48 h
[5] = Selectivity index, ratio of IC50 for HEK293 cells to IC50 for human A549 cells; conditions: HEK293 cells versus A549 cells
HT-29 [6] = assay: Downregulation of VEGF gene expression in human HT-29 cells assessed as VEGF mRNA level at 3 nM after 48 hrs by RT-PCR method (reference value: 100%); assay type: functional
Method in brief: (§1)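 HT-29 cells (1.5 x 10^5 per well, six-well plate) seeded 24 h, then exposed 48 h with DMSO control; total RNA extracted, target mRNA quantified by TaqMan RT-qPCR, normalized to β-actin, expressed as percentage of control. At least three measurements; one-sample t-tests.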

A549 [7] = assay: Cell cycle arrest in human A549 cells assessed as accumulation at G2/M phase at 7.5 nM after 24 hrs by propidium iodide staining based flow cytometry (reference value: 11 +/- 4%); assay type: functional
Method in brief: (§2)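 A549 cells kept in DMEM (1 g/L glucose, 2 mM glutamine, antibiotics, amphotericin B, 10% FBS), treated 24 h with compound from 10 mM DMSO stock; fixed, RNase-treated, stained with propidium iodide, DNA content read by flow cytometry for phase distribution. Average (±SD) of two experiments.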

A549 [8] = assay: Cell cycle arrest in human A549 cells assessed as accumulation at G2/M phase at antiproliferative IC50 after 24 hrs by propidium iodide staining based flow cytometry; assay type: functional; method in brief: as §2
A549 [9] = assay: Cell cycle arrest in human A549 cells assessed as accumulation at S phase at 7.5 nM after 24 hrs by propidium iodide staining based flow cytometry (reference value: 15 +/- 6%); assay type: functional; method in brief: as §2
HT-29 [10] = assay: Downregulation of hTERT gene expression in human HT-29 cells assessed as hTERT mRNA level at 3 nM after 48 hrs by RT-PCR method (reference value: 100%); assay type: functional; method in brief: as §1
HT-29 [11] = assay: Downregulation of c-Myc gene expression in human HT-29 cells assessed as c-Myc mRNA level at 3 nM after 48 hrs by RT-PCR method (reference value: 100%); assay type: functional; method in brief: as §1
A549 [12] = assay: Cell cycle arrest in human A549 cells assessed as accumulation at sub-G0 phase at 7.5 nM after 24 hrs by propidium iodide staining based flow cytometry (reference value: 2 +/- 1%); assay type: functional; method in brief: as §2
HT-29 [13] = assay: Inhibition of VEGF protein secretion in human HT-29 cells assessed as VEGF protein level at 3 nM after 48 hrs by ELISA (reference value: 100%); assay type: functional; set-up: scale not given: the % may be the effect or the level left
Method in brief: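 HT-29 cells (1.5 x 10^5 per well, six-well plate) seeded 24 h, then treated 48 h with DMSO control; secreted VEGF in culture supernatant measured by human VEGF ELISA kit, expressed as percentage of control. At least three measurements.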

A549 [14] = assay: Cell cycle arrest in human A549 cells assessed as accumulation at G0/G1 phase at 7.5 nM after 24 hrs by propidium iodide staining based flow cytometry (reference value: 73 +/- 3%); assay type: functional; method in brief: as §2
HT-29 [15] = assay: Downregulation of c-Myc gene expression in human HT-29 cells assessed as c-Myc mRNA level at […] after 48 hrs by RT-PCR method (reference value: 100%); assay type: functional
HT-29 [16] = assay: Downregulation of hTERT gene expression in human HT-29 cells assessed as hTERT mRNA level at […] after 48 hrs by RT-PCR method (reference value: 100%); assay type: functional
A549 [17] = assay: Cell cycle arrest in human A549 cells assessed as accumulation at G0/G1 phase at 15 nM after 24 hrs by propidium iodide staining based flow cytometry (reference value: 73 +/- 3%); assay type: functional
Method in brief: (§3)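 A549 cells maintained in DMEM (1 g/L glucose, 2 mM glutamine, penicillin/streptomycin/amphotericin B, 10% FBS) and treated for 24 h. Cells were then fixed, RNase-treated and stained with propidium iodide. DNA content was measured by flow cytometry to give cell-cycle phase distribution, including a sub-G1 peak. Data are means (±SD) of two experiments.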

HT-29 [18] = assay: Inhibition of VEGF protein secretion in human HT-29 cells assessed as VEGF protein level at […] after 48 hrs by ELISA (reference value: 100%); assay type: functional; set-up: scale not given: the % may be the effect or the level left
A549 [19] = assay: Cell cycle arrest in human A549 cells assessed as accumulation at G2/M phase at 3 nM after 24 hrs by propidium iodide staining based flow cytometry; assay type: functional; method in brief: as §3
A549 [20] = assay: Cell cycle arrest in human A549 cells assessed as accumulation at G2/M phase at 15 nM after 24 hrs by propidium iodide staining based flow cytometry (reference value: 11 +/- 4%); assay type: functional; method in brief: as §3
HT-29 [21] = assay: Downregulation of VEGF gene expression in human HT-29 cells assessed as VEGF mRNA level at […] after 48 hrs by RT-PCR method (reference value: 100%); assay type: functional
A549 [22] = assay: Cell cycle arrest in human A549 cells assessed as accumulation at sub-G0 phase at 15 nM after 24 hrs by propidium iodide staining based flow cytometry (reference value: 2 +/- 1%); assay type: functional; method in brief: as §3
A549 [23] = assay: Cell cycle arrest in human A549 cells assessed as accumulation at S phase at 15 nM after 24 hrs by propidium iodide staining based flow cytometry (reference value: 15 +/- 6%); assay type: functional; method in brief: as §3
A549 [24] = assay: Cell cycle arrest in human A549 cells assessed as accumulation at S phase at 20 nM after 24 hrs by propidium iodide staining based flow cytometry (reference value: 15 +/- 6%); assay type: functional; method in brief: as §3
A549 [25] = assay: Cell cycle arrest in human A549 cells assessed as accumulation at sub-G0 phase at 20 nM after 24 hrs by propidium iodide staining based flow cytometry (reference value: 2 +/- 1%); assay type: functional; method in brief: as §3
A549 [26] = assay: Cell cycle arrest in human A549 cells assessed as accumulation at G2/M phase at 20 nM after 24 hrs by propidium iodide staining based flow cytometry (reference value: 11 +/- 4%); assay type: functional; method in brief: as §3
A549 [27] = assay: Cell cycle arrest in human A549 cells assessed as accumulation at G0/G1 phase at 20 nM after 24 hrs by propidium iodide staining based flow cytometry (reference value: 73 +/- 3%); assay type: functional; method in brief: as §3
A549 [28] = assay: Cell cycle arrest in human A549 cells assessed as accumulation at G2/M phase at 50 nM after 24 hrs by propidium iodide staining based flow cytometry (reference value: 11 +/- 4%); assay type: functional; method in brief: as §3
A549 [29] = assay: Cell cycle arrest in human A549 cells assessed as accumulation at sub-G0 phase at 50 nM after 24 hrs by propidium iodide staining based flow cytometry (reference value: 2 +/- 1%); assay type: functional; method in brief: as §3
A549 [30] = assay: Cell cycle arrest in human A549 cells assessed as accumulation at S phase at 50 nM after 24 hrs by propidium iodide staining based flow cytometry (reference value: 15 +/- 6%); assay type: functional; method in brief: as §3
A549 [31] = assay: Cell cycle arrest in human A549 cells assessed as accumulation at G0/G1 phase at 50 nM after 24 hrs by propidium iodide staining based flow cytometry (reference value: 73 +/- 3%); assay type: functional; method in brief: as §3

Compound: CCCCCc1ccc(C(=O)N[C@H]2CCc3cc(OC)c(OC)c(OC)c3-c3ccc(OC)c(=O)cc32)cc1
- IC50 (HEK293): 1.6 nM
- IC50 (HT-29 [1]): 4.2 nM
- selectivity ratio [2]: 0.4
- selectivity ratio [3]: 0.3
- IC50 (MCF7): 5.8 nM
- IC50 (A549 [4]): 1.27 nM
- selectivity ratio [5]: 1.3

Compound: COc1cc2c(c(OC)c1OC)-c1ccc(OC)c(=O)cc1[C@@H](NC(=O)CF)CC2
- Activity (HT-29 [6]): >100%
- Activity (A549 [7]): 60%
- Activity (A549 [8]): Active
- Activity (A549 [9]): 15%
- IC50 (HEK293): 7.1 nM
- Activity (HT-29 [10]): >100%
- IC50 (HT-29 [1]): 4.7 nM
- Activity (HT-29 [11]): >100%
- Activity (A549 [12]): 2%
- Activity (HT-29 [13]): 88%
- IC50 (MCF7): 7.3 nM
- IC50 (A549 [4]): 7.83 nM
- Activity (A549 [14]): 25%

Compound: COc1cc2c(c(OC)c1OC)-c1ccc(OC)c(=O)cc1[C@@H](NC(=O)Cc1ccccc1)CC2
- Activity (A549 [24]): 16%
- Activity (A549 [25]): 5%
- IC50 (HEK293): 3.9 nM
- Activity (A549 [26]): 60%
- IC50 (HT-29 [1]): 2.84 nM
- Activity (A549 [27]): 19%
- IC50 (MCF7): 2.6 nM
- IC50 (A549 [4]): 2.8 nM

Now from value to compound, other results behind:

- IC50 (HT-29 [1]): 1.79 nM
- IC50 (MCF7): 6.7 nM
- IC50 (A549 [4]): 6.6 nM
Compound: COc1cc2c(c(OC)c1OC)-c1ccc(OC)c(=O)cc1[C@@H](NC(=O)c1ccc(Cl)cc1)CC2
- Activity (HT-29 [15]): 37%
- Activity (HT-29 [16]): 73%
- IC50 (HEK293): 10.1 nM
- Activity (A549 [17]): 27%
- Activity (HT-29 [18]): 54%
- Activity (A549 [19]): Active
- Activity (A549 [20]): 48%
- Activity (HT-29 [21]): 37%
- Activity (A549 [22]): 2%
- Activity (A549 [23]): 14%

- IC50 (HT-29 [1]): 1.8 nM
- IC50 (MCF7): 3.4 nM
- IC50 (A549 [4]): 3.1 nM
Compound: COc1cc2c(c(OC)c1OC)-c1ccc(OC)c(=O)cc1[C@@H](NC(=O)c1cccc(Cl)c1)CC2
- Activity (A549 [24]): 15%
- Activity (HT-29 [15]): 20%
- Activity (A549 [25]): 6%
- Activity (HT-29 [16]): 59%
- IC50 (HEK293): 3 nM
- Activity (HT-29 [18]): 48%
- Activity (A549 [26]): 57%
- Activity (A549 [19]): Active
- Activity (A549 [27]): 24%
- Activity (HT-29 [21]): 30%

- IC50 (HT-29 [1]): 5.7 nM
- IC50 (MCF7): 2.02 nM
- IC50 (A549 [4]): 2 nM
Compound: COc1cc2c(c(OC)c1OC)-c1ccc(OC)c(=O)cc1[C@@H](NC(=O)c1ccccc1C)CC2
- Activity (A549 [28]): 47%
- Activity (A549 [29]): 8%
- IC50 (HEK293): 9 nM
- Activity (A549 [30]): 14%
- Activity (A549 [31]): 24%
